In ChEMBL document CHEMBL3425440, “ent-Kaurane Diterpenoids from Chinese Liverworts and Their Antitumor Activities through Michael Addition As Detected in Situ by a Fluorescence Probe” (J Med Chem, 2015):

system: NCI-H1299; assay: Cytotoxicity against human NCI-H1299 cells assessed as cell viability after 24 hrs by MTT assay; format: functional, cell-based; conditions: NCI-H1299, 24 h
Outline: (§1)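 Cells grown to about 50−70% confluence at 37 °C, 5% CO2, then exposed to compounds 24 h (DMSO vehicle control, cisplatin positive control). MTT (5 mg/mL stock) added for 4 h, formazan dissolved in DMSO, absorbance read at 570 nm. IC50 derived from percent viability; at least three independent experiments, mean ± SD.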

Structure (SMILES)	IC50
C[C@@H]1C(=O)[C@@]23CC[C@@H]4C(C)(C)[C@H](O)CC[C@@]4(C)[C@@H]2[C@@H](O)C[C@@H]1C3	> 50 µM
C=C1C(=O)[C@H]2C[C@@H]1CC1=C2[C@]2(C)CCC[C@](C)(CO)[C@H]2CC1	> 50 µM
C[C@H]1C(=O)[C@@]23C[C@H](O)[C@@H]4[C@@](C)(CO)CCC[C@@]4(C)C2=CC[C@]1(O)C3	> 50 µM
C[C@@H]1C(=O)[C@H]2C[C@]1(O)CC1=C2[C@]2(C)CCC[C@](C)(CO)[C@H]2CC1	> 50 µM

system: K562; assay: Cytotoxicity against human K562 cells assessed as cell viability after 24 hrs by MTT assay; format: functional, cell-based; conditions: K562, 24 h; outline: as §1

Structure (SMILES)	IC50
C[C@@H]1C(=O)[C@@]23CC[C@@H]4C(C)(C)[C@H](O)CC[C@@]4(C)[C@@H]2[C@@H](O)C[C@@H]1C3	> 50 µM
C=C1C(=O)[C@H]2C[C@@H]1CC1=C2[C@]2(C)CCC[C@](C)(CO)[C@H]2CC1	41.7 µM
C[C@H]1C(=O)[C@@]23C[C@H](O)[C@@H]4[C@@](C)(CO)CCC[C@@]4(C)C2=CC[C@]1(O)C3	> 50 µM
C[C@@H]1C(=O)[C@H]2C[C@]1(O)CC1=C2[C@]2(C)CCC[C@](C)(CO)[C@H]2CC1	> 50 µM

system: not listed separately; assay: Cytotoxicity against human PC3 cells assessed as cell viability after 24 hrs by MTT assay; format: functional, cell-based; conditions: PC-3, 24 h; outline: as §1

Structure (SMILES)	IC50
C[C@@H]1C(=O)[C@@]23CC[C@@H]4C(C)(C)[C@H](O)CC[C@@]4(C)[C@@H]2[C@@H](O)C[C@@H]1C3	> 50 µM
C=C1C(=O)[C@H]2C[C@@H]1CC1=C2[C@]2(C)CCC[C@](C)(CO)[C@H]2CC1	> 50 µM
C[C@H]1C(=O)[C@@]23C[C@H](O)[C@@H]4[C@@](C)(CO)CCC[C@@]4(C)C2=CC[C@]1(O)C3	> 50 µM
C[C@@H]1C(=O)[C@H]2C[C@]1(O)CC1=C2[C@]2(C)CCC[C@](C)(CO)[C@H]2CC1	> 50 µM

system: not listed separately; assay: Cytotoxicity against human SKOV3 cells assessed as cell viability after 24 hrs by MTT assay; format: functional, cell-based; conditions: SK-OV-3, 24 h; outline: as §1

Structure (SMILES)	IC50
C[C@@H]1C(=O)[C@@]23CC[C@@H]4C(C)(C)[C@H](O)CC[C@@]4(C)[C@@H]2[C@@H](O)C[C@@H]1C3	> 50 µM
C=C1C(=O)[C@H]2C[C@@H]1CC1=C2[C@]2(C)CCC[C@](C)(CO)[C@H]2CC1	> 50 µM
C[C@H]1C(=O)[C@@]23C[C@H](O)[C@@H]4[C@@](C)(CO)CCC[C@@]4(C)C2=CC[C@]1(O)C3	> 50 µM
C[C@@H]1C(=O)[C@H]2C[C@]1(O)CC1=C2[C@]2(C)CCC[C@](C)(CO)[C@H]2CC1	> 50 µM

system: not listed separately; assay: Cytotoxicity against human RWPE1 cells assessed as cell viability after 24 hrs by MTT assay; format: cell-based; conditions: RWPE-1, 24 h; outline: as §1

Structure (SMILES)	IC50
C[C@@H]1C(=O)[C@@]23CC[C@@H]4C(C)(C)[C@H](O)CC[C@@]4(C)[C@@H]2[C@@H](O)C[C@@H]1C3	> 50 µM
C=C1C(=O)[C@H]2C[C@@H]1CC1=C2[C@]2(C)CCC[C@](C)(CO)[C@H]2CC1	> 50 µM
C[C@H]1C(=O)[C@@]23C[C@H](O)[C@@H]4[C@@](C)(CO)CCC[C@@]4(C)C2=CC[C@]1(O)C3	> 50 µM
C[C@@H]1C(=O)[C@H]2C[C@]1(O)CC1=C2[C@]2(C)CCC[C@](C)(CO)[C@H]2CC1	> 50 µM

system: not listed separately; assay: Cytotoxicity against human SH-SY5Y cells assessed as cell viability after 24 hrs by MTT assay; format: functional, cell-based; conditions: not given; outline: as §1

Structure (SMILES)	IC50
C[C@@H]1C(=O)[C@@]23CC[C@@H]4C(C)(C)[C@H](O)CC[C@@]4(C)[C@@H]2[C@@H](O)C[C@@H]1C3	> 50 µM
C=C1C(=O)[C@H]2C[C@@H]1CC1=C2[C@]2(C)CCC[C@](C)(CO)[C@H]2CC1	33.8 µM
C[C@H]1C(=O)[C@@]23C[C@H](O)[C@@H]4[C@@](C)(CO)CCC[C@@]4(C)C2=CC[C@]1(O)C3	> 50 µM
C[C@@H]1C(=O)[C@H]2C[C@]1(O)CC1=C2[C@]2(C)CCC[C@](C)(CO)[C@H]2CC1	> 50 µM

system: not listed separately; assay: Cytotoxicity against human T24 cells assessed as cell viability after 24 hrs by MTT assay; format: functional, cell-based; conditions: T-24, 24 h; outline: as §1

Structure (SMILES)	IC50
C[C@@H]1C(=O)[C@@]23CC[C@@H]4C(C)(C)[C@H](O)CC[C@@]4(C)[C@@H]2[C@@H](O)C[C@@H]1C3	> 50 µM
C=C1C(=O)[C@H]2C[C@@H]1CC1=C2[C@]2(C)CCC[C@](C)(CO)[C@H]2CC1	49.1 µM
C[C@H]1C(=O)[C@@]23C[C@H](O)[C@@H]4[C@@](C)(CO)CCC[C@@]4(C)C2=CC[C@]1(O)C3	> 50 µM
C[C@@H]1C(=O)[C@H]2C[C@]1(O)CC1=C2[C@]2(C)CCC[C@](C)(CO)[C@H]2CC1	> 50 µM

system: LoVo; assay: Cytotoxicity against human LoVo cells assessed as cell viability after 24 hrs by MTT assay; format: functional, cell-based; conditions: not given; outline: as §1

Structure (SMILES)	IC50
C[C@@H]1C(=O)[C@@]23CC[C@@H]4C(C)(C)[C@H](O)CC[C@@]4(C)[C@@H]2[C@@H](O)C[C@@H]1C3	> 50 µM
C=C1C(=O)[C@H]2C[C@@H]1CC1=C2[C@]2(C)CCC[C@](C)(CO)[C@H]2CC1	35.2 µM
C[C@H]1C(=O)[C@@]23C[C@H](O)[C@@H]4[C@@](C)(CO)CCC[C@@]4(C)C2=CC[C@]1(O)C3	> 50 µM
C[C@@H]1C(=O)[C@H]2C[C@]1(O)CC1=C2[C@]2(C)CCC[C@](C)(CO)[C@H]2CC1	> 50 µM

system: MDA-MB-231; assay: Cytotoxicity against human MDA-MB-231 cells assessed as cell viability after 24 hrs by MTT assay; format: functional, cell-based; conditions: MDA-MB-231, 24 h; outline: as §1

Structure (SMILES)	IC50
C[C@@H]1C(=O)[C@@]23CC[C@@H]4C(C)(C)[C@H](O)CC[C@@]4(C)[C@@H]2[C@@H](O)C[C@@H]1C3	> 50 µM
C=C1C(=O)[C@H]2C[C@@H]1CC1=C2[C@]2(C)CCC[C@](C)(CO)[C@H]2CC1	> 50 µM
C[C@H]1C(=O)[C@@]23C[C@H](O)[C@@H]4[C@@](C)(CO)CCC[C@@]4(C)C2=CC[C@]1(O)C3	> 50 µM
C[C@@H]1C(=O)[C@H]2C[C@]1(O)CC1=C2[C@]2(C)CCC[C@](C)(CO)[C@H]2CC1	> 50 µM

system: DU-145; assay: Cytotoxicity against human DU145 cells assessed as cell viability after 24 hrs by MTT assay; format: functional, cell-based; conditions: DU-145, 24 h; outline: as §1

Structure (SMILES)	IC50
C[C@@H]1C(=O)[C@@]23CC[C@@H]4C(C)(C)[C@H](O)CC[C@@]4(C)[C@@H]2[C@@H](O)C[C@@H]1C3	> 50 µM
C=C1C(=O)[C@H]2C[C@@H]1CC1=C2[C@]2(C)CCC[C@](C)(CO)[C@H]2CC1	> 50 µM
C[C@H]1C(=O)[C@@]23C[C@H](O)[C@@H]4[C@@](C)(CO)CCC[C@@]4(C)C2=CC[C@]1(O)C3	> 50 µM
C[C@@H]1C(=O)[C@H]2C[C@]1(O)CC1=C2[C@]2(C)CCC[C@](C)(CO)[C@H]2CC1	> 50 µM

system: LNCaP; assay: Cytotoxicity against human LNCAP cells assessed as cell viability after 24 hrs by MTT assay; format: functional, cell-based; conditions: not given; outline: as §1

Structure (SMILES)	IC50
C[C@@H]1C(=O)[C@@]23CC[C@@H]4C(C)(C)[C@H](O)CC[C@@]4(C)[C@@H]2[C@@H](O)C[C@@H]1C3	> 50 µM
C=C1C(=O)[C@H]2C[C@@H]1CC1=C2[C@]2(C)CCC[C@](C)(CO)[C@H]2CC1	> 50 µM
C[C@H]1C(=O)[C@@]23C[C@H](O)[C@@H]4[C@@](C)(CO)CCC[C@@]4(C)C2=CC[C@]1(O)C3	> 50 µM
C[C@@H]1C(=O)[C@H]2C[C@]1(O)CC1=C2[C@]2(C)CCC[C@](C)(CO)[C@H]2CC1	> 50 µM

system: not listed separately; assay: Cytotoxicity against human Saos2 cells assessed as cell viability after 24 hrs by MTT assay; format: functional, cell-based; conditions: SAOS-2, 24 h; outline: as §1

Structure (SMILES)	IC50
C[C@@H]1C(=O)[C@@]23CC[C@@H]4C(C)(C)[C@H](O)CC[C@@]4(C)[C@@H]2[C@@H](O)C[C@@H]1C3	> 50 µM
C=C1C(=O)[C@H]2C[C@@H]1CC1=C2[C@]2(C)CCC[C@](C)(CO)[C@H]2CC1	35.5 µM
C[C@H]1C(=O)[C@@]23C[C@H](O)[C@@H]4[C@@](C)(CO)CCC[C@@]4(C)C2=CC[C@]1(O)C3	> 50 µM
C[C@@H]1C(=O)[C@H]2C[C@]1(O)CC1=C2[C@]2(C)CCC[C@](C)(CO)[C@H]2CC1	> 50 µM

system: not listed separately; assay: Cytotoxicity against human A172 cells assessed as cell viability after 24 hrs by MTT assay; format: functional, cell-based; conditions: A 172, 24 h; outline: as §1

Structure (SMILES)	IC50
C[C@@H]1C(=O)[C@@]23CC[C@@H]4C(C)(C)[C@H](O)CC[C@@]4(C)[C@@H]2[C@@H](O)C[C@@H]1C3	> 50 µM
C=C1C(=O)[C@H]2C[C@@H]1CC1=C2[C@]2(C)CCC[C@](C)(CO)[C@H]2CC1	> 50 µM
C[C@H]1C(=O)[C@@]23C[C@H](O)[C@@H]4[C@@](C)(CO)CCC[C@@]4(C)C2=CC[C@]1(O)C3	> 50 µM
C[C@@H]1C(=O)[C@H]2C[C@]1(O)CC1=C2[C@]2(C)CCC[C@](C)(CO)[C@H]2CC1	> 50 µM

system: not listed separately; assay: Cytotoxicity against human HL60 cells assessed as cell viability after 24 hrs by MTT assay; format: functional, cell-based; conditions: HL-60, 24 h; outline: as §1

Structure (SMILES)	IC50
C[C@@H]1C(=O)[C@@]23CC[C@@H]4C(C)(C)[C@H](O)CC[C@@]4(C)[C@@H]2[C@@H](O)C[C@@H]1C3	> 50 µM
C=C1C(=O)[C@H]2C[C@@H]1CC1=C2[C@]2(C)CCC[C@](C)(CO)[C@H]2CC1	23.6 µM
C[C@H]1C(=O)[C@@]23C[C@H](O)[C@@H]4[C@@](C)(CO)CCC[C@@]4(C)C2=CC[C@]1(O)C3	> 50 µM
C[C@@H]1C(=O)[C@H]2C[C@]1(O)CC1=C2[C@]2(C)CCC[C@](C)(CO)[C@H]2CC1	> 50 µM
